Data published in the RNAGym collection of RNA variant scans (doi:10.1126/science.aae0568).
Variants at the floor of the assay were thinned out.

B1: tRNA (parent)
chain: GUUCCGUUGGCGUAAUGGUAACGCGUCUCCCUCCUAAGGAGAAGACUGCGGGUUCGAGUCCCGUACGGAACG

Variants of: B1
Assay: yeast fitness relative to wild type (ratio to wild type); higher = fitter; tRNA-Arg(CCU), competitive growth, 37 C, YPD
Outline: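 The tRNA-Arg(CCU) gene variants were made by chemical synthesis with a 3% per-site mutation rate at 69 sites and inserted at the native genomic locus of Saccharomyces cerevisiae. After pooling, the strains were competed in YPD at 37°C for 24 hours in six parallel replicates. Gene amplicons from the start population and each end population were read by 100-nucleotide paired-end sequencing, and Darwinian fitness relative to wild type was taken from genotype frequency changes. Genotypes needed ≥ 100 starting reads, and estimates < 0.5 were set to 0.5.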

Variant	yeast fitness
G9C A43C A57U G63A	≤ 0.5
G9C A43C C55G	≤ 0.5
G9C A45C	0.587
G9C A45U	0.771
G9C A45U C55G	0.533
G9C A45U C55G C61U	≤ 0.5
G9C A57U C60A	0.727
G9C A57U C62G	≤ 0.5
G9C A65C A70U	0.539
G9C A65G	0.78
G9C A65U	0.774
G9C A69C	0.821
G9C A69U	0.841
G9C A70C	0.866
G9C C11A A14G U47G A69C	≤ 0.5
G9C C11A G23A A37U C60U	≤ 0.5
G9C C11G	0.525
G9C C11G A57C A70C	≤ 0.5
G9C C11G C24U	≤ 0.5
G9C C11G C24U C31U G67U	≤ 0.5
G9C C11G C24U C31U U59A	≤ 0.5
G9C C11G G56A	≤ 0.5
G9C C11G G58A	≤ 0.5
G9C C11U C22G A65U	≤ 0.5

Variant	yeast fitness
G9C C11U C30G A43C	≤ 0.5
G9C C11U G18C C31A	≤ 0.5
G9C C22A C34A	≤ 0.5
G9C C22A C34A C55G A65G	0.526
G9C C22A G48C G63C	≤ 0.5
G9C C22G A57C	≤ 0.5
G9C C22G C30A A42U U59C	≤ 0.5
G9C C22G C30U	0.648
G9C C22G C33G G63C A70G	0.6
G9C C22G C61A	0.611
G9C C22U C33G A43U A45U C46G U54A A65U	0.67
G9C C22U G48C G51C	0.595
G9C C22U U47C	0.694
G9C C24A	≤ 0.5
G9C C24A C62G A69C	≤ 0.5
G9C C24G	≤ 0.5
G9C C24G A40U C55A	≤ 0.5
G9C C24G A65C	≤ 0.5
G9C C24G C33G U35A G48C C66A	≤ 0.5
G9C C24G C60U U64A	≤ 0.5
G9C C24G G39C C55U A65C	≤ 0.5
G9C C24G G41A G52A C66U	0.602
G9C C24U A37C C61G	≤ 0.5
G9C C24U C30G	≤ 0.5

Variant	yeast fitness
G9C C24U C30G G51A C60U	≤ 0.5
G9C C24U C30G G51A C60U A69C	≤ 0.5
G9C C24U C34A G44C C46U G48A A69G	≤ 0.5
G9C C24U U26G U54G	≤ 0.5
G9C C27A	0.732
G9C C27A A70G	0.539
G9C C27A C29U A37C	0.637
G9C C27A C30A	≤ 0.5
G9C C27A C55U	≤ 0.5
G9C C27G	0.581
G9C C27G C30G A40U C49U	≤ 0.5
G9C C27G C60U A69U	≤ 0.5
G9C C27U A40U A65G	≤ 0.5
G9C C27U A42U G63C	≤ 0.5
G9C C27U C33G A37G	≤ 0.5
G9C C27U G41A	0.728
G9C C27U U47C C55U C62G A65G A69U	≤ 0.5
G9C C29G C30G G41A	≤ 0.5
G9C C29G C34G C60G	0.534
G9C C29G C34G C60G C62U	≤ 0.5
G9C C29U	0.674
G9C C29U A36U G63A G67A	≤ 0.5
G9C C29U A36U G67A	0.501
G9C C29U A70G	0.602

Variant	yeast fitness
G9C C29U C30A G56A	≤ 0.5
G9C C29U C34G G48C C62U	0.782
G9C C29U C55G	≤ 0.5
G9C C29U C55U	0.572
G9C C30A	0.664
G9C C30A C60U	0.655
G9C C30A G38A A42G	0.515
G9C C30A U35C C46G U54C G67C	≤ 0.5
G9C C30G	0.578
G9C C30G G68C	≤ 0.5
G9C C30G U53C	≤ 0.5
G9C C30U	0.628
G9C C30U U47A G67C	0.559
G9C C31A C49G	0.574
G9C C31A C62G C66U	≤ 0.5
G9C C31G	0.66
G9C C31G A40C A45C G48C	0.668
G9C C31G A40C C66U	≤ 0.5
G9C C31G A40C G50C C55U C60G A69G	0.549
G9C C31G C66A G68C	0.553
G9C C31G U32G	≤ 0.5
G9C C31U	0.676
G9C C31U A65U	≤ 0.5
G9C C33A A43C	≤ 0.5

Variant	yeast fitness
G9C C33G G39A C66G	0.59
G9C C34A	0.536
G9C C34A A57U	≤ 0.5
G9C C34G	0.548
G9C C34G A70G	≤ 0.5
G9C C34G C61U	0.553
G9C C34G C61U C66U	0.58
G9C C34G G52A G56A	≤ 0.5
G9C C34U	0.776
G9C C34U A45C G48C	≤ 0.5
G9C C34U C55A A57C	≤ 0.5
G9C C46U	0.896
G9C C46U A57C	0.662
G9C C46U C49U	0.692
G9C C46U G48C C62U	≤ 0.5
G9C C49G	0.63
G9C C49U	0.703
G9C C49U C55U U64C	≤ 0.5
G9C C55G	0.542
G9C C60G	0.53
G9C C60G G67A	0.572
G9C C60U	0.618
G9C C61A G67A	≤ 0.5
G9C C61G	0.61

Variant	yeast fitness
G9C C61U	0.844
G9C C62U G67C	≤ 0.5
G9C C66A	≤ 0.5
G9C C66U	0.621
G9C G10A C29U A37U C62U G67A A70C	≤ 0.5
G9C G10A G12C A45U C60A	≤ 0.5
G9C G10A G12C C22U A45U	≤ 0.5
G9C G10C C29G C66U	≤ 0.5
G9C G10C C33U	≤ 0.5
G9C G10C C33U G48C C55G	≤ 0.5
G9C G10C C61U	≤ 0.5
G9C G10C G18C C33U G44C C46U C62U	0.599
G9C G12A	0.629
G9C G12A C29A G38A A69G	≤ 0.5
G9C G12A C61G	≤ 0.5
G9C G12A C62G G67A	0.618
G9C G12C C31A A40U G67A	0.557
G9C G12C U47G G67C	0.607
G9C G17A U19C G23A A42G C49U C55U	≤ 0.5
G9C G17A U19C G23A C49U C55U	≤ 0.5
G9C G17A U19C G23A G67U	≤ 0.5
G9C G17A U64C	≤ 0.5
G9C G17C G18C C62U A69G	0.629
G9C G18A C22G C29U U32G A57U	≤ 0.5

Variant	yeast fitness
G9C G18C	0.525
G9C G18C C49G	≤ 0.5
G9C G18C C49G A65U	0.553
G9C G18C U32G G41C C46U	≤ 0.5
G9C G23A A40C A45C	≤ 0.5
G9C G23A A40C C55G	0.549
G9C G23A A40C C55G A65G	≤ 0.5
G9C G23A C33G	≤ 0.5
G9C G23A C34U	0.655
G9C G23A C34U C66G	≤ 0.5
G9C G23C A57C	≤ 0.5
G9C G23C C30G G44A G58C G63A A70G	≤ 0.5
G9C G38A A57C	≤ 0.5
G9C G39A G68C A69C	≤ 0.5
G9C G39C	0.64
G9C G39C A69U	≤ 0.5
G9C G39C C55G C62G A65C	≤ 0.5
G9C G39C C61U	0.544
G9C G39C G67U	≤ 0.5
G9C G41A C55U U59A A70U	≤ 0.5
G9C G41A C60G A65G	≤ 0.5
G9C G41C A45U G50A G67C	0.616
G9C G44A	0.673
